What follows are molecules tested on L1210 (assay: Cytotoxic concentration required to reduce rate of L1210 cell proliferation after 48 hr). Settings: Mus musculus, L1210, 48 h.
Type: functional, cell-based
Outline: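 L1210 cells grown rapidly in suspension culture were exposed to a range of inhibitor concentrations, some tests with the adenosine deaminase inhibitor pentostatin added. The drop in proliferation rate versus untreated controls was found by cell counts at 24 and 48 h after addition, and IC50 was taken from this.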
In the case of `Nc1nc(N)c2[nH]nc([C@@H]3O[C@H](CO)[C@@H](O)[C@H]3O)c2n1.OC[C@H]1O[C@@H](n2cnc3c2NC=NC[C@H]3O)C[C@@H]1O`, the IC50 is reported as 5 µM. `Nc1ncnc2c([C@@H]3O[C@H](CO)[C@@H](O)[C@H]3O)[nH]nc12` [FORMYCIN] was tested, and the IC50 was 1 µM. `Nc1nc(F)nc2c([C@@H]3O[C@H](CO)[C@@H](O)[C@H]3O)n[nH]c12` gave an IC50 of 12 µM. `Nc1nc(N)c2[nH]nc([C@@H]3O[C@H](CO)[C@@H](O)[C@H]3O)c2n1` was tested, and the IC50 was 31 µM. `Nc1nc(F)nc2c([C@@H]3O[C@H](CO)[C@@H](O)[C@H]3O)n[nH]c12.OC[C@H]1O[C@@H](n2cnc3c2NC=NC[C@H]3O)C[C@@H]1O` was tested, and the IC50 was 22 µM. In the case of `Nc1ncnc2c([C@@H]3O[C@H](CO)[C@@H](O)[C@H]3O)n[nH]c12.OC[C@H]1O[C@@H](n2cnc3c2NC=NC[C@H]3O)C[C@@H]1O`, the IC50 is reported as 0.2 µM.
